# Assay outcomes deposited in PubChem by several laboratories.
# Only some compounds are listed: those with a hit (about 1.4% of all), similar ones and a draw of the others.
# NR2E3 ag-1: NR2E3 agonists in two-hybrid cells, primary screen, cell-based, luminescence, CHO-S, Gal4-NCOR/VP16-NR2E3 | luciferase | 0.35% of 360,000 active | Photoreceptor-specific nuclear receptor (Homo sapiens), Q9Y5X4 | inhibition of corepressor binding, % at 3.98 µM | AID 602229, 2012;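 active = inhibition above the mean of all tested compounds plus 3 SD, cut at about 70% in these data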;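 note: 0% = DMSO with NR2E3 transfected cells and 100% = cells lacking NR2E3 construct; higher means lower luciferase signal from less NR2E3 corepressor binding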
# NR2E3 ag-2: inhibitors of NR2E3-RetCOR corepressor binding, primary screen, NR2E3 agonist project, biochemical, TR-FRET, GST-NR2E3, biotin-RetCOR. inhibition of corepressor binding, % at 4.78 µM. 1536-well. Photoreceptor-specific nuclear receptor (Homo sapiens), Q9Y5X4. 0.12% of 320,000 active. AID 2300, 2010;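 active = percent inhibition above the cutoff of mean plus 3 SD of all tested compounds, set per screening campaign, cut at about 20% in these data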;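 note: 0% = DMSO wells and 100% = biotin wells as full block of FRET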
#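 Test system – NR2E3–RetCOR corepressor complex · Quantity – NR2E3 fusion 1.35 nM · Buffer or medium – Tris pH 7.5 · Incubation – Compound–protein incubation for 5 h at 4 °C · Technique – TR-FRET, Eu(K)-anti-GST donor, streptavidin-D2 acceptor, ex 340, em 617/671 nm · Evaluation – percent inhibition of 671/617 nm emission ratio versus biotin and DMSO controls · Plate – 1536-well format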
# NR1D1 modulator: modulators of Rev-erb alpha DNA binding, primary screen, biochemical, FITC-DNA, fluorescence polarization, uHTS; Nuclear receptor subfamily 1 group D member 1 (Homo sapiens), P20393; Rev-erbα–FITC-DNA binding, 90 min; activity, % at 10 µM; 0.79% of 370,000 active; AID 1259318, 2017;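 active = activity above about 14%, limit read from the data; passing the limit was not always enough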;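 note: 0% = DMSO wells with 35 nM protein and 100% = DMSO wells with 750 nM protein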
# Target sequence (P20393 whole entry, looked up): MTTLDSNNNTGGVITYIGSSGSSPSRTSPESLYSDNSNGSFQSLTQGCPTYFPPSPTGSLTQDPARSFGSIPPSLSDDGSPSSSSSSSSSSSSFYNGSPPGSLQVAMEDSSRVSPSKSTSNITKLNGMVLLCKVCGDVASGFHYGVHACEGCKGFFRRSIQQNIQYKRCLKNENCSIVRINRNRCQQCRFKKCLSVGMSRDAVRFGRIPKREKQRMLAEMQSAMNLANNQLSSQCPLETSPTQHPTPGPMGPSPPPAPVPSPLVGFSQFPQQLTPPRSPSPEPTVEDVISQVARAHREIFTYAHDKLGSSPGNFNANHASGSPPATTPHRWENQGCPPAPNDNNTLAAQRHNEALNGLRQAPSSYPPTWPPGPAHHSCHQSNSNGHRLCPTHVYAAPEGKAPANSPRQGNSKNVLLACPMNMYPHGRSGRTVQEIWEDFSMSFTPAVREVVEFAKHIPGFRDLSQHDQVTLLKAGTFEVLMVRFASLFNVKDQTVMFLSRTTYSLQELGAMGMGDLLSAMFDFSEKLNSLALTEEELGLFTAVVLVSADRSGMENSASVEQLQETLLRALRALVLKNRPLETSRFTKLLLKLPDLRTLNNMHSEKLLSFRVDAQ
# PG9 Ab binder: binders of HIV-1 gp120 antibody PG9, primary screen, biochemical, TR-FRET | inhibition, % at 6.7 µM | TR-FRET gp120-PG9 antibody binding | AID 624416, 2012 | HIV-1 gp120 / PG9 antibody interaction | 0.43% of 360,000 active; in the data active = inhibition above about 8.5%
# Rev-erbA confirm: modulators of Rev-erb alpha DNA binding, confirmation, biochemical, FITC-DNA, fluorescence polarization, single point; 61% of 3,000 active; AID 1259319, 2017; 90 min; shares compounds with NR1D1 modulator; activation, % at 25 µM;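 active = activation at or above a set limit, or at least 3 SD above the negative control mean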;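 note: 0% = 35 nM protein with DMSO and 100% = 750 nM protein high control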
# RORg counter: modulation of RORgamma DNA binding, dose response, counter-screen for Rev-erb alpha modulator project, biochemical, fluorescence polarization, FITC-DNA. purified RORgamma protein-FITC-DNA binding. shares compounds with NR1D1 modulator. AID 1259320, 2017. IC50, µM. 8% of 910 active;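 active = Compounds whose fitted half-maximal concentration for disrupting protein-DNA binding is below 10 micromolar; the record names Rev-erb in its text, so the target is in doubt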
# Numbers without * were called inactive; i = inactive; . = not tested or not shown.
SMILES,NR2E3 ag-1,NR2E3 ag-2,NR1D1 modulator,PG9 Ab binder,Rev-erbA confirm,others
O=C(OCc1ccccc1)c1cccnc1,.,.,-4,.,.,
CCOC(=O)N1CCN(S(=O)(=O)c2ccc(C(=O)Nc3nc4ccccc4s3)cc2)CC1,-17,0,34*,7,21*,
CCOC(=O)[C@]12CCCCC/C=C\1N(CCc1ccc(Cl)cc1)C(=O)[C@H]2CC(=O)NCc1ccccc1,.,.,3,.,.,
Cn1cc(C2N3CC4(C)CN2CC(C)(C3)C4=O)c2ccccc21 (stereo unspecified),9,-3,17*,-1,18*,
CC(C)[C@H](N)C(=O)O,.,.,-7,.,.,
CCCN(C(=O)c1ccco1)c1nnc(-c2ccncc2)s1,-7,-2,1,0,.,
C[C@]12C=CC(=O)C=C1CCC1C3C[C@@H](O)[C@](O)(C(=O)CO)[C@@]3(C)C[C@H](O)[C@@]12F (stereo partly specified),.,.,0,.,.,
COC(=O)[C@H](C(C)C)N(CCCc1cn(Cc2ccccc2)nn1)S(=O)(=O)c1ccccc1Br,.,.,3,.,.,
CC(C)(C)CCNc1nc(-c2ccccn2)nnc1-c1ccccc1,.,.,-4,.,.,
CCOC(=O)c1sc(NC(=O)CN2C(=O)NC3(CCCCCCC3)C2=O)c(C(=O)OCC)c1C,-18,1,28*,0,7,
COc1ccc(NC(=O)c2oc3cc(C)c(C)cc3c2C)c(OC)c1,6,2,21*,-1,4,
FC(F)(F)Oc1ccc(Cn2ccc3ccc(-c4ccc5ccn(Cc6ccccc6)c5c4)cc32)cc1,.,.,0,.,.,
CCCCCCSc1ccc(-c2nc3ccc(Cl)cn3c2NCCCC)cc1OC,-31,.,6,1,.,
CN(C)S(=O)(=O)N1CCC(Oc2ccc(C(=O)NC3Cc4ccccc4C3)cc2)CC1,-33,1,1,0,.,
Cc1ccc(C(=O)Nc2cccc(C(F)(F)F)c2)cc1NC(=O)c1nccn1C,-14,-3,20*,-3,23*,RORg counter=>40
CC(=O)CC[C@H]1CC[C@]2(CCCN(S(C)(=O)=O)C2)O1,.,.,5,.,.,
CCOC(=O)c1nn(-c2ccccc2)c(=O)cc1SC1CCCCC1,-6,-1,29*,1,26*,
Cn1cc(SCC(=O)NCC2CCCO2)c2ccccc21 (stereo unspecified),2,3,30*,-2,1,
Cc1ccccc1N1CCN(C(=O)CCn2nnc3ccccc32)CC1,.,.,0,.,.,
CCOC(=O)CC[C@@H]1CC[C@]2(CCCN(C(=O)c3ccno3)C2)O1,.,.,0,.,.,
Cc1nnc2c(NCCC(C)C)nc3ccccc3n12,-23,.,23*,0,1,
CC[n+]1c(/C=C/c2c[nH]c3ccccc23)ccc2cc(C)ccc21,.,.,126*,-14,102*,RORg counter=>40
COC(=O)c1ccc(Cn2ccc3ccc(-c4ccc5ccn(C(=O)C6CCCCC6)c5c4)cc32)cc1,.,.,25*,.,34*,RORg counter=i
CCOC(=O)c1sc(=NC(=O)c2ccc(S(=O)(=O)N(C)c3ccccc3)cc2)n(C)c1C,16,3,37*,-1,29*,
COc1ccc2c(C)cc(SCC(=O)Nc3ccc(Cl)cn3)nc2c1,-1,-2,55*,-2,16,
SMILES,NR2E3 ag-1,NR2E3 ag-2,NR1D1 modulator,PG9 Ab binder,Rev-erbA confirm,others
CCCCOCCCNC(=O)C[C@H]1C[C@@]2(C(=O)OC)C(=C[C@H](C3CCCC3)O[C@@H]2C)N(CCc2ccc(OC)c(OC)c2)C1=O,.,.,2,.,.,
COc1ccc(C(=O)Nc2cc(C(C)=O)c(/C=C/N(C)C)oc2=O)cc1,-44,-4,20,-19,.,
CCOc1ncccc1C(=O)Nc1cc(S(=O)(=O)N2CCOCC2)ccc1OCC(F)(F)F,2,.,31*,0,15*,
CCOc1cc(C=O)c(Br)cc1OC1CCCC1,12,15,22*,3,12,
COc1ccccc1C1CC(=O)NC(C)=C1C(=O)OC(C)C (stereo unspecified),5,-3,22*,0,2,
Cc1nc(NC(=O)c2ccccc2)sc1Cc1ccc2c(c1)OCO2,-156,2,3,-2,.,
CCOC(=O)[C@@]12CCCC=C1N(CCc1ccc(Cl)cc1)C(=O)[C@H]2CC(=O)NCc1ccc(OC)c(OC)c1,.,.,-1,.,.,
COc1nc(-c2ccccc2)ccc1-c1noc(-c2ccccc2)n1,-101,1,14,1,.,
CC(=O)Nc1sc(C)c(C)c1C(=O)OCC(=O)NC(C)c1ccccc1 (stereo unspecified),9,.,-3,-1,.,
Cc1nc2ccc(S(=O)(=O)NCC(=O)N(C)Cc3ccc(F)cc3)cc2s1,.,.,-10,.,.,
Clc1nc2c(-c3ccccc3)nnn2c2ccccc12,-63,2,83*,0,68*,RORg counter=>40
O=C(c1cc2nc(-c3ccco3)cc(C(F)(F)F)n2n1)N1CCCCCC1,21,-1,-9,-1,.,
CCC(=O)N1CCc2cc(Br)c(S(=O)(=O)NCCCN(C)Cc3ccccc3)cc21,.,.,1,.,.,
CCCOc1cc(N(CC)CC)ccc1/C=C(/C#N)c1nc2ccc(C)cc2[nH]1,-16,-6,32*,-1,41*,
COC(=O)C1CN(Cc2ccc(F)cc2)CCS(=O)(=O)N1Cc1ccc(C(F)(F)F)cc1 (stereo unspecified),.,.,-3,.,.,
CCCCCCSc1ccc(-c2nc3ccc(C)cn3c2NCCCC)cc1OC,-27,.,16*,2,6,
Cc1ccc2cc(C#N)c(SCC(=O)NCC3CCCO3)nc2c1 (stereo unspecified),-27,1,11,-1,.,
Cc1c(C)c2ccc(OCC(=O)Nc3cccnc3)c(C)c2oc1=O,-27,-5,2,-1,.,
COc1ccc(N(Cc2cc3cccc(C)c3[nH]c2=O)S(=O)(=O)c2ccc(Cl)cc2)cc1,8,-1,21*,0,14,
Cc1nn(-c2ccccc2)c(C)c1NC(=O)COC(=O)c1cc(Br)ccc1O,-21,2,31*,-1,13,
Cc1c(-c2ccc(F)cc2)nc(N)c(C#N)c1-c1cccs1,-8,7,78*,0,53*,RORg counter=3.2*
CC(NCc1ccco1)C(=O)N1CCCC1 (stereo unspecified),.,.,4,.,.,
CCOC(=O)CC[C@@H]1CC[C@]2(CCCN(Cc3nccn3C)C2)O1,.,.,-2,.,.,
